Here are results for one compound from publication PMC5831081 (Biochemistry, 2017).

For one series, the target named is POR:cyt b5 (Rattus norvegicus, UniProt P00173+P00388). Description: NADPH oxidation assay, redox partners only. The class given is biochemical. As to conditions: control POR:cyt b5=4:2 without CYP; 20 μM 4-CPI; 37 °C. Put shortly:
(§1)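 Purified CYP2B was reconstituted with POR and cyt b5 at CYP:POR:cyt b5 1:4:2, or 0:4:2 for the partner-only control. Mixtures contained ligand (20 µM unless stated) and 1% acetone in 300 µL. After 5 min preincubation at 37 °C, 0.2 mM NADPH was added. NADPH consumption was recorded kinetically as the A340 decrease (ε 6.22 mM-1 cm-1). Rates are nmol/min/nmol P450, mean ± SD of three independent experiments.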

The target of another series is T1, CYP2B4 (Oryctolagus cuniculus, UniProt P00178, H226Y).
T1 sequence (P00178 with tags, fused parts or gaps H226Y): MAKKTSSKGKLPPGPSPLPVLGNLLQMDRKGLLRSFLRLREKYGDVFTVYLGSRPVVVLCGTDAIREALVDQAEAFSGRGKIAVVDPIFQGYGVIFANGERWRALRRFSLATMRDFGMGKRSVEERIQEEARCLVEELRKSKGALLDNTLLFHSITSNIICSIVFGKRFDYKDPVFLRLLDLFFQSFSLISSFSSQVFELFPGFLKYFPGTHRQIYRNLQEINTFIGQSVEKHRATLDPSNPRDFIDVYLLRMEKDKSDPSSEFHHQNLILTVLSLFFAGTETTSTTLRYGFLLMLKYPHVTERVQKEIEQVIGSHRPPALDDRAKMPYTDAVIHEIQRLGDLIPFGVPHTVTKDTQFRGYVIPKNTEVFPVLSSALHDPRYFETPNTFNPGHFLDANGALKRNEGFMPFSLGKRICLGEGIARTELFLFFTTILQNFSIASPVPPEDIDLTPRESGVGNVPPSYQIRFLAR
As to the kind of experiment: NADPH oxidation assay. Particulars: CYP:POR:cyt b5 1:4:2, 20 μM inhibitor, 37 °C. The class given is biochemical, rabbit. The essentials: as §1

Chain of POR:cyt b5 (P00388 whole entry): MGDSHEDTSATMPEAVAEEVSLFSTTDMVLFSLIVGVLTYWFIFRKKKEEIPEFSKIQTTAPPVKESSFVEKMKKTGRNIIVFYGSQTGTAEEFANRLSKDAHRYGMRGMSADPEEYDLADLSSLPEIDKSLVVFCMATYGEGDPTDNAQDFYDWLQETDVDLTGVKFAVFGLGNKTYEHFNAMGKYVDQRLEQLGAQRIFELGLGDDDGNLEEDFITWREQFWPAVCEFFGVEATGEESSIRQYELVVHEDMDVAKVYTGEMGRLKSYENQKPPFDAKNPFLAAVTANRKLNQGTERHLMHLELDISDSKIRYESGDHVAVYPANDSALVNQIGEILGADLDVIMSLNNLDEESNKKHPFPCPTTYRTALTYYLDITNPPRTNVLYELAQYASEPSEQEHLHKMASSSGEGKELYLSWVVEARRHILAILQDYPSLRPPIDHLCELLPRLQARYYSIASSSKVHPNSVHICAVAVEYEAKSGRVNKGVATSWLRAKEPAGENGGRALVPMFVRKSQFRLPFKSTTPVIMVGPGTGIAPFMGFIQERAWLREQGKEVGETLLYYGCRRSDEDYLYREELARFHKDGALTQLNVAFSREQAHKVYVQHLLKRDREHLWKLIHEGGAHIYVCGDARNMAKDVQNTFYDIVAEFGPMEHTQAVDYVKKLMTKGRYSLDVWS
Chain of POR:cyt b5 (P00173 whole entry): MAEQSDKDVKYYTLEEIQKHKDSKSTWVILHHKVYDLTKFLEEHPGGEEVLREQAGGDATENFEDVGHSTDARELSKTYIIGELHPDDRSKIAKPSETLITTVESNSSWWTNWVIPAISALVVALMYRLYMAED

For `Clc1ccc(-c2c[nH]cn2)cc1` [4-CPI, 4-(4-chlorophenyl)imidazole, reference compound], the figures for the NADPH oxidation rate at POR:cyt b5 and at CYP2B4 were 12±1 nmol/min/nmolP450 and 10±1 nmol/min/nmolP450, respectively.
